pIC50: −log10 of the molar value. Active and inactive are the calls of the source. The rule behind the calls is not given here.
Columns and labels:
[1] = target: T1, 5-hydroxytryptamine receptor 3A (Mus musculus) (UniProt P23979); test: Antagonist activity at 5-HT3 receptor in mouse TG sensory neurons assessed as inhibition of 5-HT3 receptor agonist 5-HT-evoked currents at 1 uM pre-applied before 5-HT addition
T1 sequence (whole entry): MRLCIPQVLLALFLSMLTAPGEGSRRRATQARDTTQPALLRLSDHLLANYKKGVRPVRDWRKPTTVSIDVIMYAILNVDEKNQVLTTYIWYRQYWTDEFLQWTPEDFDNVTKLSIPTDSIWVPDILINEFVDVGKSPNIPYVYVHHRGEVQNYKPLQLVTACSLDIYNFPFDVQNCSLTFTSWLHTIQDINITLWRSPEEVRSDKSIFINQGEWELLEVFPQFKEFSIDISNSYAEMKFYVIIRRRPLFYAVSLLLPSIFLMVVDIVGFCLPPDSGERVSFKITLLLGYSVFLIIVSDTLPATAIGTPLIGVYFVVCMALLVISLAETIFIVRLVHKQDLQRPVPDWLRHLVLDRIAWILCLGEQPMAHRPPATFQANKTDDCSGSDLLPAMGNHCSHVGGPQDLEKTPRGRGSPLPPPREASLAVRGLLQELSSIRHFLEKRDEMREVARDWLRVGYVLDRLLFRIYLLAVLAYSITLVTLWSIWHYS
Procedure, shortened: (§1)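 In mouse trigeminal sensory neurons, test compound was preapplied at 1 μM, then 10 μM GABA (GABAA) or 10 μM 5-HT (5-HT3) was applied. Current amplitudes were normalized to the control current evoked by the same agonist alone. N = 5 cells.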

[2] = target: T2, P2X purinoceptor 7 (Homo sapiens) (UniProt Q99572); test: Antagonist activity at human P2X7R transfected in human 1321N1 cells assessed as inhibition of Bz-ATP-induced calcium influx relative to control; assay type: cell-based; settings: concentration not given here
T2 sequence (whole entry): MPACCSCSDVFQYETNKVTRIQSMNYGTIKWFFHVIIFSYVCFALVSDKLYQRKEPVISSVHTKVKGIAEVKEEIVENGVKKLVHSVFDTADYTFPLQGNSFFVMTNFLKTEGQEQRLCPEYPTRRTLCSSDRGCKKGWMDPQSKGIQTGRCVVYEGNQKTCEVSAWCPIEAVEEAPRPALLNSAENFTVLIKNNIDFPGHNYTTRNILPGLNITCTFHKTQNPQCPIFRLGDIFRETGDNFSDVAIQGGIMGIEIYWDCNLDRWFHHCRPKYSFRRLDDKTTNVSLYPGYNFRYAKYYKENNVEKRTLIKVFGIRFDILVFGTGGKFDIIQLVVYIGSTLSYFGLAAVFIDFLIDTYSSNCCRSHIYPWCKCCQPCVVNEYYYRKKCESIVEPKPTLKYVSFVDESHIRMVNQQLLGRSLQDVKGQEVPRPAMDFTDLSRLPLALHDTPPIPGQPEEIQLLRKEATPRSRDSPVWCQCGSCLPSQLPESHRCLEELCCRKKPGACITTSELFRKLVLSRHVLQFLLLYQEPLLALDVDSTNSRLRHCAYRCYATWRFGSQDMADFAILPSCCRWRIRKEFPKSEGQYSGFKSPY

Mus musculus = species: Mus musculus; test: Antagonist activity at GABAA receptor in mouse TG sensory neurons assesed as inhibition of GABAA receptor agonist GABA-evoked currents at 1 uM pre-applied before GABA addition; procedure, shortened: as §1
P2X purinoceptor 7 = target: T3, P2X purinoceptor 7 (Homo sapiens, UniProt Q99572); test: Antagonist activity at human P2X7R transfected in human 1321N1 cells assessed as inhibition of Bz-ATP-induced calcium influx; assay type: cell-based
T3 sequence (Q99572 whole entry): T2 sequence (whole entry)

[3] = target: T4, P2X purinoceptor 1 (Homo sapiens) (UniProt P51575); test: Antagonist activity at human P2X1R transfected in human 1321N1 cells assessed as inhibition of ATP-induced calcium influx relative to control; assay type: cell-based; settings: concentration not given here
T4 sequence (whole entry): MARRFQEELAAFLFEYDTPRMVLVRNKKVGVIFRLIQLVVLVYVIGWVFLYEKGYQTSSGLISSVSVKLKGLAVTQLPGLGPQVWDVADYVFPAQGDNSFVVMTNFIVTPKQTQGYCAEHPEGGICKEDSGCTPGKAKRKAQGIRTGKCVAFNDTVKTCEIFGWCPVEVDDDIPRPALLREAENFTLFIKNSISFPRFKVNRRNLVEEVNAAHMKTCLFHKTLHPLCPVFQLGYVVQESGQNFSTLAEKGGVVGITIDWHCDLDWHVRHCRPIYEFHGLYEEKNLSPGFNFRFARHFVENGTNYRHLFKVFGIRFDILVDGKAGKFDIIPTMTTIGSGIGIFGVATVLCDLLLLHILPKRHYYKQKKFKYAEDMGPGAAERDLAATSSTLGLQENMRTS
Procedure, shortened: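 1321N1 astrocytoma cells stably expressing human P2X1, P2X2, P2X3 or P2X4 receptor. Calcium influx was induced by ATP at the EC80 for each subtype. Results are given as IC50 (μM) or % inhibition at the indicated concentration.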

[4] = target: T5, P2X purinoceptor 3 (Mus musculus) (UniProt Q3UR32); test: Agonist activity at P2X3R in mouse TG sensory neurons assessed as induction of channel current at 10 uM at -65 mV holding potential by whole cell voltage clamp method relative to alpha,beta-meATP
T5 sequence (whole entry): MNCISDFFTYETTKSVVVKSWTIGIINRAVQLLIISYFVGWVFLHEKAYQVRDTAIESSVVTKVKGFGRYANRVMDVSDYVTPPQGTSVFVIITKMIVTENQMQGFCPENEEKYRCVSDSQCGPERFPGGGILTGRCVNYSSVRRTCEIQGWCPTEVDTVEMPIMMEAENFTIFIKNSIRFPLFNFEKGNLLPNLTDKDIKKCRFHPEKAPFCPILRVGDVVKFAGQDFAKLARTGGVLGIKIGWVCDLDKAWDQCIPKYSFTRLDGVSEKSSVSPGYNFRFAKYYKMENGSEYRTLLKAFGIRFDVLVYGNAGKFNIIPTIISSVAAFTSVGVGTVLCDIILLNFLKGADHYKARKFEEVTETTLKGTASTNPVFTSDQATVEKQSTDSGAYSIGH

Homo sapiens [5] = species: Homo sapiens; test: Selectivity ratio of IC50 for human P2X1R transfected in human […] 1321N1 cells to IC50 for human transfected in human 1321N1 cells; assay type: cell-based
Homo sapiens [6] = species: Homo sapiens; test: Selectivity ratio of IC50 for human P2X4R transfected in human […] 1321N1 cells to IC50 for human transfected in human 1321N1 cells; assay type: cell-based

Row | SMILES | inhibition [1] | inhibition [2] | inhibition (Mus musculus) | pIC50 (P2X purinoceptor 7) | inhibition [3] | Activity [4] | Ratio IC50 (Homo sapiens [5]) | Ratio IC50 (Homo sapiens [6])
1 | Nc1ncnc2c1ncn2[C@@H]1O[C@H](COP(=O)(O)CP(=O)(O)OP(=O)(O)O)[C@H]2OC3(CCCCC3)O[C@H]21 | inactive | -1% | inactive | < 4.00 | -1% | inactive | – | –
2 | CC1(C)O[C@@H]2[C@H](O1)[C@@H](COP(=O)(O)OP(=O)(O)OP(=O)(O)O)O[C@H]2n1cnc2c(N)ncnc21 | inactive | 5% | inactive | < 4.00 | – | inactive | 10 | 12
3 | Nc1ncnc2c1ncn2[C@@H]1O[C@H](COP(=O)(O)OP(=O)(O)OP(=O)(O)O)[C@H]2OCO[C@H]21 | – | 21% | – | < 4.00 | 1% | inactive | – | –
